DNA FID counter: fluorescent intercalator displacement, NS3 helicase counter-screen; DNA fluorescent intercalator displacement, fluorescence; inhibition, % at 7.9 µM; 290,000 tested, 0.17% active; AID 1845; in the data active = inhibition above about 37%;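 note: 0% = vehicle and 100% = reference compound; higher means more ethidium bromide displaced from hairpin DNA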
HIF act: HIF pathway transcriptional activation; AID 1910; activation, % at 7.5 µM (by protocol); U2OS HRE-luciferase reporter, luminescence; normalized: DMSO 0%, desferrioxamine 100%; 300,000 tested, 0.32% active;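 active = mean activation of at least 10% of the iron chelator positive control signal, with at least half of replicates also reaching 10%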
PP5 primary: PP5 (human) phosphatase inhibition; inhibition, % at 6.7 µM; purified PP5c, OMFP substrate fluorescence; 320,000 tested, 0.18% active; P53041;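 active = inhibition above the campaign's mean inhibition across all tested compounds plus 3 SD, cut at about 9.5% in these data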;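 note: 0% = DMSO only and 100% = 100 µM cantharidin control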
PP1 counter: PP1-alpha (human) inhibition in PP5 counter-screen; P62136; purified PP1alpha, OMFP fluorescence; inhibition, % at 6.7 µM; 320,000 tested, 0.9% active;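 active = inhibition above the mean inhibition of all tested compounds plus 3 SD, computed separately for each screening campaign, cut at about 15% in these data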
Target sequence (P62136 whole entry, looked up): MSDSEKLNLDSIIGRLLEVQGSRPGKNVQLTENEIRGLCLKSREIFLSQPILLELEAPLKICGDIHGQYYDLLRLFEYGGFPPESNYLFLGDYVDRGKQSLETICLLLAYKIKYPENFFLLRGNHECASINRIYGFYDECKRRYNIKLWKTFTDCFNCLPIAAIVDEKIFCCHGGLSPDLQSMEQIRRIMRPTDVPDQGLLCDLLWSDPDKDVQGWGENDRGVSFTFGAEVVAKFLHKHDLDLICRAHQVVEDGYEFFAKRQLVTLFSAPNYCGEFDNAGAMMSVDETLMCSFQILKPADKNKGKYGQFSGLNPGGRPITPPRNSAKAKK
NS3 helicase inh: blocks Hepatitis C virus NS3 helicase unwinding | 290,000 tested, 0.56% active | AID 1800 | NS3 helicase DNA unwinding, Cy5 molecular beacon fluorescence | inhibition, % at 10.9 µM;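 active = inhibition above the mean of all tested compounds plus 3 SD, set per campaign, cut at about 35% in these data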;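 note: 0% = DMSO wells and 100% = thioflavine S control wells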
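Test system: hepatitis C virus NS3 helicase domain fragment enzyme. Also added: annealed dual-labelled DNA beacon duplex, ATP-started. Timing: 60 min unwinding reaction at 25 °C after ATP addition. Technique: Cy5 fluorescence. Measure: % inhibition of unwinding.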
PP1 confirm: human PP1 phosphatase inhibition, confirmation. shares compounds with PP1 counter. purified PP1alpha, OMFP substrate fluorescence. inhibition, % at 6.7 µM. 1,900 tested, 52% active;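 active = mean PP1 inhibition above a set limit taken from the earlier primary screen, cut at about 15% in these data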
PP5 inh counter: PP5 phosphatase inhibition, counter-screen for PP1 inhibitors. inhibition, % at 6.7 µM. purified PP5c, OMFP fluorescence. shares compounds with PP1 counter. 1,900 tested, 4% active;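 active = mean PP5 inhibition over triplicate wells above about 9.5% taken from the earlier PP1 screen, limit read from the data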
* hit, by the source's call; / = no result shown. Shown are actives, neighbours in structure and some others; about 1.9% of the full set was active somewhere.

SMILES | DNA FID counter | HIF act | PP5 primary | PP1 counter | NS3 helicase inh | PP1 confirm | PP5 inh counter
CCc1nnc(NC(=O)c2ccc(S(=O)(=O)N(CCOC)CCOC)cc2)o1 | -23.3 | 0.3 | 1.0 | 3.9 | -3.6 | / | /
O=C1CC(N2C(=O)/C(=C/C=C/c3ccccc3)SC2=S)C(=O)N1c1ccccc1 (stereo not given) | -7.7 | 0.4 | -7.4 | 24.0* | 10.4 | 7.9 | -2.1
Cc1cc(C)c(NC(=O)CNC(=O)c2cc([N+](=O)[O-])ccc2N2CCOCC2)c(C)c1 | / | -0.3 | -1.5 | -2.0 | / | / | /
O=C1c2cccc3c(O)ccc(c23)C(=O)N1Cc1ccccc1 | -11.1 | 0.0 | -29.8 | -44.0 | 8.2 | / | /
Fc1ccc(Nc2nc(NCc3ccco3)c3ccccc3n2)cc1 | 19.0 | 2.2 | 3.2 | 19.7* | -97.5 | -0.9 | -0.4
COc1ccccc1NC(=O)c1cnc(SCC(=O)NCCc2ccccc2)n(C)c1=O | / | -0.4 | -1.1 | -6.1 | / | / | /
C(=N\Nc1nc2ccccc2[nH]1)/c1cccc2cccnc12 | 26.1 | 271.2* | 0.0 | 17.6* | -23.4 | 11.0 | -2.7
O=[N+]([O-])c1cc(Cl)ccc1N1CCN(c2ccccc2O)CC1 | 4.7 | 0.1 | 2.7 | 3.1 | 1.5 | / | /
Oc1c(C(c2ccc(Cl)cc2)N2CCCC2)cc(Cl)c2cccnc12 (stereo not given) | -0.2 | 2.9 | 5.4 | 24.6* | 26.3 | 22.4* | -1.5
CCCCCc1c2c(cc(O)c1C(=O)O)OC(=O)c1c(cc(OC)cc1C(=O)CCCC)O2 | -6.4 | 0.1 | 5.3 | 24.8* | 5.7 | 27.6* | 1.6
Cc1ccc(S(=O)(=O)NC(C)(C)CSc2ccccn2)cc1 | -23.7 | -0.6 | 0.6 | -2.4 | 4.9 | / | /
O=C(COc1ccc(C(=O)O)cc1)Nc1cccc(C(F)(F)F)c1 | -11.1 | -0.4 | 0.6 | 1.3 | 4.1 | / | /
O=C(CN1C(=O)NC2(CCCC2)C1=O)N1CCN(c2ccccc2O)CC1 | / | 0.0 | -1.5 | 17.6* | / | -6.4 | -3.1
COc1ccc(NC(=O)CSc2nc(O)cc(=O)n2-c2ccc(OC)cc2)cc1 | -24.8 | -1.7 | 1.4 | 19.5* | 24.4 | -4.5 | -7.5
O=C1NC[C@@H](Cc2cccc3ccccc23)N(CCCCC2CCCCC2)C1=O | / | 0.3 | 4.7 | 21.1* | / | 2.8 | 2.1
O=C(Nc1nnc(-c2ccc3c(c2)CCCC3)o1)c1ccccc1 | -23.2 | 0.1 | -0.5 | 23.0* | 20.0 | 28.4* | 0.4
COc1ccc(Nc2nc(N3CCCCC3)c3ccccc3n2)cc1 | 3.0 | -20.5 | 2.9 | 21.2* | -36.8 | 2.7 | 3.3
Cc1cccc(C2(c3cccc(C)c3)CC2C(=O)Nc2ccc([N+](=O)[O-])cc2O)c1 (stereo not given) | 5.8 | -0.2 | 0.5 | 11.1 | 19.9 | / | /
COc1cc2nc(N(CCN(C)C)C(=O)c3ccc4ccccc4c3)sc2cc1OC | 21.2 | -0.4 | -2.7 | 6.0 | -74.4 | / | /
CC(C)c1nc(N2CCN(C(=O)c3ccccc3)CC2)c(C#N)c2c1COC(C)(C)C2 | -7.4 | -1.0 | 5.7 | -1.7 | 6.9 | / | /
O=C(Nc1cc(S(=O)(=O)N2CCCCC2)ccc1Cl)c1ccccc1NS(=O)(=O)c1ccc(F)cc1 | -34.3 | -0.3 | 6.8 | 19.9* | 2.2 | 13.7 | 7.5
Cc1noc(/C=C/c2ccco2)c1S(=O)(=O)N1CCC(C(=O)NC(C)c2ccccc2)CC1 (stereo not given) | -25.4 | 0.1 | 3.8 | 4.9 | 1.5 | / | /
CC(C)(C)OC(=O)NNC(=O)Nc1ccccc1C(F)(F)F | -2.2 | 0.0 | 0.5 | -1.4 | 12.1 | / | /
O=C(Cc1csc(NC(=O)Nc2cccc(Cl)c2)n1)NCc1ccccn1 | / | 1.6 | 2.6 | 2.0 | / | / | /
